# Measurements: PMC11607638 (The FASEB Journal, 2024)
# Like-named read-outs stand apart in the source and are kept apart here. Square brackets hold non-standard residues; d marks the D form. Ends that are not written are not given here. sY = N[C@@H](Cc1ccc(OS(=O)(=O)O)cc1)C(=O)O
# Columns and labels:
# SK receptor gene SKR [1] = experiment: Fura-2 calcium imaging in perifused SKR-CHO-K1 cells; assay type: cell-based, Aedes aegypti; details: for Reversibility of stimulation upon wash-out in perifused SKR-CHO-K1 cells: Figures 4, 5, 6; for Onset (lag time) of cytosolic calcium oscillations in SKR-CHO-K1 cells: at lower concentrations, Figures 4 and 5
# Outline: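 CHO-K1 cells at 80–90% confluency were transfected in serum-free medium with pcDNA3.1(+)-SKR using jetPRIME for 24–36 h. Cells were loaded with Fura-2AM (10 µM, 50 min, 37 °C), attached to coated coverslips and perifused in HEPES buffer, pH 7.4. The 340/380 nm excitation ratio was recorded per single cell. Peptides used: SK1 300 pM–30 nM, SK2 3 nM ± devazepide 10 nM, CCK 1–100 nM. Peak area above baseline per 10 min; mean ± SEM, t-test.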
# CHO-K1 cells = experiment: Fura-2 calcium imaging in un-transfected parental CHO-K1 cells; assay type: cell-based, Chinese hamster; details: 30 nM
# Outline: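 Un-transfected CHO-K1 cells were grown in DMEM/F12 with 10% FBS, then loaded with Fura-2AM (10 µM, 50 min, 37 °C) and perifused on coated coverslips. They were exposed to SK1 or SK2 at 30 nM. Cytosolic calcium was followed as the 340/380 nm excitation ratio in single cells.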
# Aedes aegypti [2] = experiment: Blood meal size after thoracic peptide injection; assay type: in vivo; details: 24 h
# Outline: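 Females 3 days post-eclosion, starved 12 h before and 24 h after a 1 µL thoracic injection, then blood-fed. Each mosquito was weighed before and after the meal, and intake was taken as the weight difference. SK2 was given at 50, 100 or 150 pmol/µL against DEPC water, 30 per group. For reversal, SK2 100 µM plus proglumide 14 mM (final, 1:1 mix) was injected and intake weighed 24 h later.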
# Aedes aegypti [3] = experiment: Blood-feeding time course after thoracic peptide injection; assay type: in vivo; details: Figure 3C
# Outline: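 Females were given 1 µL thoracic injections of DEPC water, SK1, SK2 (200 µM) or SK1+SK2 (100 µM each, final), then kept in separate cages for 24 h, 20 per group, and offered blood. Feeding was counted as complete when a mosquito stopped and no longer moved actively. Completed feeders were recorded every 10 min until all had fed; run in triplicate.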
# SK gene SK = experiment: qPCR of SK mRNA in mosquito head after peptide injection; assay type: in vivo, Aedes aegypti; details: after blood feeding 24 h after injection
# SK receptor gene SKR [4] = experiment: qPCR of SKR mRNA in mosquito head after peptide injection; assay type: in vivo, Aedes aegypti; details: after blood feeding 24 h after injection
# [5] = Body weight of female mosquitoes after injection; assay type: in vivo, Aedes aegypti; details: for Pre-blood meal body weight among groups: DEPC water, SK2 100 μM, SK2 + proglumide (Figure 3F left)
# Outline: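 Females 3 days post-eclosion were starved 12 h, given a 1 µL thoracic injection, and starved a further 24 h. They were weighed on a balance immediately before the blood meal, 30 per group.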
# [6] = test system: mammalian cholecystokinin 1 receptor (CCK1R); experiment: Fura-2 calcium imaging in isolated rat pancreatic acini; assay type: cell-based; details: CCK 10 pM
# Outline: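 Acini came from male Sprague-Dawley rats (250–450 g) by collagenase P digestion (0.2 g/L, 2 × 10 min, 37 °C) in HEPES-buffered saline, pH 7.4. They were loaded with Fura-2AM (10 µM, 30 min) and attached to Cell-Tak- or Matrix-Gel-coated coverslips in a perifusion chamber. The buffer was the same minus BSA, amino acids and trypsin inhibitor. Fluorescence was excited alternately at 340/380 nm and the ratio recorded over time.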
compound,measurement,setting,value
GGEGEQFDDY(SO3H)GHMRF [SK2],Reversibility of stimulation upon wash-out in perifused SKR-CHO-K1 cells,SK receptor gene SKR [1],long‐lasting even after wash‐out
same,Calcium response in SKR-CHO-K1 cells,SK receptor gene SKR [1]; SK2 100 pM,did not stimulate any increases in calcium concentration
same,Calcium response in SKR-CHO-K1 cells,SK receptor gene SKR [1]; SK2 3 nM alone (parallel to antagonist experiment),strong calcium oscillations
same,Calcium response in SKR-CHO-K1 cells,"SK receptor gene SKR [1]; SK2 at 300 pM, 1, 3, 10, and 30 nM (all)",lasting calcium oscillations
same,Onset (lag time) of cytosolic calcium oscillations in SKR-CHO-K1 cells,SK receptor gene SKR [1],significant lag time
same,EC50,"SK receptor gene SKR [1]; read-out: EC50, calcium oscillations (areas under the peak above baseline per 10 min), SK2, SKR-CHO-K1, Fura-2 F340/F380, N = 5-8",0.251 nM
same,Calcium response in parental CHO-K1 cells,CHO-K1 cells,no effect
same,Blood intake vs control,"Aedes aegypti [2]; SK2 50 μM (50 pmol in 1 μL), thoracic injection, 30 per group",no significant difference
same,"Prolongation of time to complete a blood meal, vs DEPC water and among peptides","Aedes aegypti [3]; SK1, SK2 at 200 μM, SK1 + SK2 at 100 μM each",stronger prolongation than SK1
same,SK mRNA expression vs DEPC water control,SK gene SK,decrease significantly
same,SKR mRNA expression vs DEPC water control,SK receptor gene SKR [4],No difference
same,Pre-blood meal body weight among groups,[5],No difference
same,Body weight after injection at different doses,"[5]; SK2 50, 100, 150 μM (Figure 3E left)",no changes in body weight
"CN1C(=O)[C@@H](NC(=O)c2cc3ccccc3[nH]2)N=C(c2ccccc2)c2ccccc21 [devazepide, reference compound]",Block of SK2-induced calcium increases in SKR-CHO-K1 cells (antagonism),SK receptor gene SKR [1]; devazepide 10 nM + SK2 3 nM,no longer induced any calcium increases
FDDY(SO3H)GHMRF [SK1],Reversibility of stimulation upon wash-out in perifused SKR-CHO-K1 cells,SK receptor gene SKR [1],long‐lasting even after wash‐out
same,Calcium response in SKR-CHO-K1 cells,SK receptor gene SKR [1]; SK1 300 pM,did not elicit any change in calcium levels
same,Calcium response in SKR-CHO-K1 cells,"SK receptor gene SKR [1]; SK1 at 1, 3, 10, and 30 nM (all)",robust calcium spikes
same,Onset (lag time) of cytosolic calcium oscillations in SKR-CHO-K1 cells,SK receptor gene SKR [1],significant lag time
same,EC50,"SK receptor gene SKR [1]; read-out: EC50, calcium spikes (area under the peaks above baseline, per 10 min), SK1, SKR-CHO-K1, Fura-2 F340/F380, monophasic dose-response, N = 5-7",1.18 nM
same,Calcium response in parental CHO-K1 cells,CHO-K1 cells,no effect
same,"Prolongation of feeding, comparison with SK2 at same concentration",Aedes aegypti [3]; SK1 200 μM,significantly less active
same,SK mRNA expression vs DEPC water control,SK gene SK,decrease significantly
same,SKR mRNA expression vs DEPC water control,SK receptor gene SKR [4],No difference
CCCN(CCC)C(=O)C(CCC(=O)O)NC(=O)c1ccccc1 (centres unmarked) [proglumide],Blood intake after mixed injection vs DEPC water control,"Aedes aegypti [2]; proglumide 14 mM + SK2 100 μM, 1 μL",no significant difference
same,Blood intake after mixed injection vs single injection of SK2 at 100 μM,"Aedes aegypti [2]; proglumide 14 mM + SK2 100 μM, 1 μL, ****p < .0001 (Figure 3F)",higher
same,Pre-blood meal body weight among groups,[5],No difference
"CCK: sulfated cholecystokinin octapeptide (CCK), Tocris Cookson #1166 (D[sY]MGWMDF-NH2; UniProt P06307 96-103, looked up) [reference compound]",Calcium response in SKR-CHO-K1 cells,SK receptor gene SKR [1]; CCK 1 nM,no effect
same,Calcium response in SKR-CHO-K1 cells,SK receptor gene SKR [1]; CCK 10 nM and 100 nM,clear calcium increases
same,Reversibility of stimulation upon wash-out in perifused SKR-CHO-K1 cells,SK receptor gene SKR [1],readily washed out
same,Efficiency of activating SKR compared with mosquito peptide SK2,"SK receptor gene SKR [1]; SKR-CHO-K1, Figure 6",probably less efficiently than the mosquito peptide SK2
same,Calcium response in rat pancreatic acini,[6],robust calcium oscillations
"NCCc1ccc(O)c(O)c1 [dopamine, reference compound]",Calcium response in SKR-CHO-K1 cells,SK receptor gene SKR [1]; dopamine 1 mM,no effect
